Test results reported in ChEMBL document CHEMBL4699497, “Synthesis of indole-tethered [1,3,4]thiadiazolo and [1,3,4]oxadiazolo[3,2-a]pyrimidin-5-one hybrids as anti-pancreatic cancer agents” (Bioorg Med Chem Lett, 2020).

Test system: PANC-1
Assay: Cytotoxicity against human PANC1 cells assessed as reduction in cell viability measured after 48 hrs by MTS assay
Format: functional, cell-based
Settings: for IC50: PANC-1, 48 h
Method in brief: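 Human PANC-1 pancreatic cancer cells exposed to a range of doses of each compound for 48 h. Surviving cells quantified by MTS viability read-out, and IC50 derived from the dose-response curves.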

SMILES: O=c1c(-n2ccc3ccccc32)cnc2sc(-c3cccc(Br)c3)nn12
- IC50: > 100 µM

SMILES: O=c1c(-n2ccc3ccccc32)cnc2sc(-c3ccc(Cl)cc3)nn12
- IC50: > 100 µM

SMILES: O=c1c(-n2ccc3ccccc32)cnc2oc(-c3ccccc3)nn12
- inhibition: Dose-dependent effect
- IC50: 21.1 µM

SMILES: Cc1cc2ccccc2n1-c1cnc2sc(-c3ccc(Br)cc3)nn2c1=O
- IC50: > 100 µM

SMILES: O=c1c(-n2ccc3ccccc32)cnc2oc(-c3ccccc3Cl)nn12
- inhibition: Dose-dependent effect
- IC50: 7.7 µM

SMILES: Cc1cc2ccccc2n1-c1cnc2sc(-c3cccc(Br)c3)nn2c1=O
- IC50: > 100 µM

SMILES: Nc1ccn([C@@H]2O[C@H](CO)[C@@H](O)C2(F)F)c(=O)n1 [GEMCITABINE]
- IC50: > 500 µM

SMILES: Cc1cc2ccccc2n1-c1cnc2sc(-c3ccccc3Cl)nn2c1=O
- IC50: > 100 µM

SMILES: O=c1c(-n2ccc3ccccc32)cnc2sc(-c3ccccc3)nn12
- IC50: > 100 µM

SMILES: O=c1c(-n2ccc3ccccc32)cnc2sc(-c3ccc(Br)cc3)nn12
- IC50: > 100 µM

SMILES: O=c1c(-n2ccc3ccccc32)cnc2sc(-c3cccc(Cl)c3)nn12
- IC50: > 100 µM

SMILES: O=c1c(-n2ccc3ccccc32)cnc2oc(-c3ccc(Cl)cc3)nn12
- inhibition: Dose-dependent effect
- IC50: 94.9 µM

SMILES: Cc1cc2ccccc2n1-c1cnc2sc(-c3ccccc3)nn2c1=O
- IC50: > 100 µM

SMILES: O=c1c(-n2ccc3ccccc32)cnc2sc(-c3ccccc3Cl)nn12
- IC50: > 100 µM

SMILES: Cc1cc2ccccc2n1-c1cnc2oc(-c3ccc(Cl)cc3)nn2c1=O
- inhibition: Dose-dependent effect
- IC50: 40 µM

SMILES: O=c1c(-n2ccc3ccccc32)cnc2oc(-c3ccc(Br)cc3)nn12
- inhibition: Dose-dependent effect
- IC50: 90.5 µM
